Data set [1] has as its system MDA-MB-231. In words: Antimigratory activity against human MDA-MB-231 cells after 24 hrs by DAPI staining-based Transwell assay. The format is functional, cell-based. The essentials:
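MDA-MB-231 cells pre-treated with inhibitor 60 min, then 3 x 10⁵ cells seeded into 8 μm-pore Transwell inserts pre-coated with 10 μg/ml collagen (collagen as attractant). After 24 h, migrated cells in bottom well stained with DAPI, imaged at ×10 and counted. Triplicate assays, mean ± SEM.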

Data set [2] relates to MDA-MB-231. In words: Cell cycle arrest in human MDA-MB-231 cells assessed as accumulation of cells at sub-G0 phase at 0.3 to 6 uM after 2 hrs by propidium iodide staining-based flow cytometric analysis. As to conditions: mda-mb-231, 2 h. The format is ADME. The essentials: (§1)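 MDA-MB-231 cells seeded at 5 x 10^5 cells/well, allowed 24 h to attach, then treated with inhibitor or vehicle. Harvested at ~70% confluence, fixed in methanol ≥2 h, stained with 1 µg/ml propidium iodide; ~20,000 cells analysed by flow cytometry for cell-cycle phase proportions including sub-G0. Mean ± SEM, n=5.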

Data set [3] deals with MDA-MB-231. In words: Cell cycle arrest in human MDA-MB-231 cells at 0.3 to 6 uM after 2 hrs by propidium iodide staining-based flow cytometric analysis. As to conditions: mda-mb-231, 2 h. It counts as ADME. The essentials:
as §1

Data set [4] concerns the target MAP kinase-interacting serine/threonine-protein kinase 2 (Mus musculus) (UniProt Q8CDB0). As to the kind of experiment: Inhibition of MNK2 in MNK1-knockout C57BL/6J mouse embryonic fibroblasts assessed as decrease in eIF4E phosphorylation at 0.5 uM after 2 hrs by Western blot analysis. The method, boiled down: (§2)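 MEFs from E13.5 C57BL/6J embryos, wild-type, MNK1-KO or MNK2-KO (DMEM, 10% FBS), treated 2 h with inhibitor at indicated concentrations, including a lower-concentration series in MNK1-KO cells; CGP57380 at 50 μM as reference. Lysates analysed by SDS-PAGE/western blot for P-eIF4E; quantified from three independent experiments, SEM.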

The species named for data set [5] is Mus musculus. As to the kind of experiment: Inhibition of mTORC2 in mouse 3T3L1 cells assessed as reduction in PKB phosphorylation at Ser473 residue at 0.1 to 5 uM after 2 hrs by Western blot analysis. It counts as cell-based. The method, boiled down: (§3)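 3T3-L1 cells treated 2 h with inhibitor at indicated concentrations (DMSO <0.05% v/v). RIPA lysates, equal protein by Bradford, SDS-PAGE and western blot with phospho-specific antibodies (ERK, RSK, PKB Ser473, 4E-BP1, rpS6); fluorescent secondary imaging. Quantified from three independent experiments, SEM error bars.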
A general note: Immunoblotting shows a protein as a band on a membrane.

Data set [6] deals with MAP kinase-interacting serine/threonine-protein kinase 1 (Mus musculus) (UniProt O08605). As to the kind of experiment: Inhibition of MNK1 in C57BL/6J mouse embryonic fibroblasts assessed as decrease in eIF4E phosphorylation at 0.1 to 0.3 uM after 2 hrs by Western blot analysis relative to control. The essentials: as §2
Sequence of MAP kinase-interacting serine/threonine-protein kinase 1 (Mus musculus) (O08605 whole entry): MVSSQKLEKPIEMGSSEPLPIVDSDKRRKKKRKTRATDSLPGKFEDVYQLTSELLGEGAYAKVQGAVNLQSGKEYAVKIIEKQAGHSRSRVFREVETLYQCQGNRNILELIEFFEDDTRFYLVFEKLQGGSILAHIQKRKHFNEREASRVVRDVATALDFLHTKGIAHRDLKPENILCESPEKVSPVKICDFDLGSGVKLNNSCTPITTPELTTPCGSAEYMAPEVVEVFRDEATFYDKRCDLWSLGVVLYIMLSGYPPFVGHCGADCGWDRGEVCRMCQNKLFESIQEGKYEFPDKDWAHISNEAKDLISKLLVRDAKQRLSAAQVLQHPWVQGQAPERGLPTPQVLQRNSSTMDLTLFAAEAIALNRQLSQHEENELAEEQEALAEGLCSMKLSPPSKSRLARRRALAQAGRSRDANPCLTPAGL
The target of data set [7] is T1, MAP kinase-interacting serine/threonine-protein kinase 1/2 (Homo sapiens) (UniProt Q9HBH9+Q9BUB5). As to the kind of experiment: Inhibition of MNK in human MDA-MB-231 cells assessed as decrease in eIF4E phosphorylation at 1 uM after 2 hrs by Western blot analysis. The format is cell-based. The essentials:
(§4)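 MDA-MB-231 cells treated with inhibitor at indicated concentrations for 2 h, or at 3 μM for times up to 72 h (DMSO vehicle <0.05%). Cells lysed in RIPA buffer; supernatants analysed by SDS-PAGE and western blot for P-eIF4E and total eIF4E. CGP57380 at 30 μM as reference.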

Data set [8] has as its target MAP kinase-interacting serine/threonine-protein kinase 1 (Mus musculus) (UniProt O08605). In words: Inhibition of MNK1 in C57BL/6J mouse embryonic fibroblasts assessed as decrease in eIF4E phosphorylation at 5 uM after 2 hrs by Western blot analysis. The method, boiled down:
as §2

Data set [9] addresses MAP kinase-interacting serine/threonine-protein kinase 2 (Mus musculus) (UniProt Q8CDB0). In words: Inhibition of MNK2 in C57BL/6J mouse embryonic fibroblasts assessed as decrease in eIF4E phosphorylation at 5 uM after 2 hrs by Western blot analysis. The essentials: as §2
For data set [10], the species on record is Mus musculus. In words: Inhibition of MNK in mouse 3T3L1 cells assessed as reduction of eIF4E phosphorylation at 0.1 uM after 2 hrs by Western blot analysis. The format is cell-based. The method, boiled down:
(§5)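 Mouse 3T3-L1 pre-adipocytes (DMEM high glucose, 10% heat-inactivated FBS, 37 °C, 5% CO₂) treated 2 h with compounds at 3 μM or lower concentrations down to 0.1 μM final; DMSO vehicle 0.03-0.05% final. RIPA lysates cleared, equal protein resolved by SDS-PAGE, immunoblotted for P-eIF4E and total eIF4E, fluorescent secondary detection.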

For data set [11], the species on record is Mus musculus. As to the kind of experiment: Inhibition of mTORC1 in mouse 3T3L1 cells assessed as reduction in 4EBP1 at Ser65 residue phosphorylation at 0.1 to 5 uM after 2 hrs by Western blot analysis. It counts as cell-based. The method, boiled down:
as §3

Data set [12] concerns the target MAP kinase-interacting serine/threonine-protein kinase 2 (Mus musculus) (UniProt Q8CDB0). As to the kind of experiment: Inhibition of MNK2 in MNK1-knockout C57BL/6J mouse embryonic fibroblasts assessed as decrease in eIF4E phosphorylation at 0.003 to 0.03 uM after 2 hrs by Western blot analysis. The essentials:
as §2

The target of data set [13] is MAP kinase-interacting serine/threonine-protein kinase 2 (Homo sapiens) (UniProt Q9HBH9). In words: Inhibition of GST-fused MNK2a (unknown origin) expressed in HEK293 cells using eIF4E as substrate after 30 mins by Western blot analysis. It counts as cell-based. The essentials: (§6)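 GST-MNK1a or GST-MNK2a expressed in transfected HEK293 cells, purified by glutathione pull-down. Incubated in 25 mM Tris-HCl pH 7.5, 50 mM KCl, 2 mM MgCl₂ with 20 µM ATP and 65 ng E. coli-expressed eIF4E, 30 °C, 30 min, ± inhibitor. Stopped with sample buffer; immunoblotted for P-eIF4E Ser209, eIF4E and GST. Conditions pre-set within linear range.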
Sequence of MAP kinase-interacting serine/threonine-protein kinase 2 (Homo sapiens) (Q9HBH9 whole entry, looked up, the tested form may be a part): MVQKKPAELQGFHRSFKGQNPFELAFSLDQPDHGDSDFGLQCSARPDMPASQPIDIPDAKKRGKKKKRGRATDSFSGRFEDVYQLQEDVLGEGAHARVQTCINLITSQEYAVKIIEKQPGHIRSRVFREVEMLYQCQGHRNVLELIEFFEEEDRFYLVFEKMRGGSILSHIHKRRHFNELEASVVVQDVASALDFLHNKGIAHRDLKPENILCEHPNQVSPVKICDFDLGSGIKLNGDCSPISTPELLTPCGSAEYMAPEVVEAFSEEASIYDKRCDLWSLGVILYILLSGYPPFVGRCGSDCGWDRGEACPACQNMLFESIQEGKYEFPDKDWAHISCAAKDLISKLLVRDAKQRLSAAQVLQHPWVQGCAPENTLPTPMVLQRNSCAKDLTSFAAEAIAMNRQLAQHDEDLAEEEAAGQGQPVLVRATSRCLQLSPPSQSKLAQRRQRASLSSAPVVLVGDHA

Data set [14] concerns the target Mitogen-activated protein kinase 1 and 3 (ERK2 and ERK1) (Mus musculus) (UniProt P63085+Q63844). In words: Stimulation of ERK1/2 phosphorylation at Thr202/Tyr204 residues in mouse 3T3L1 cells at 0.1 to 5 uM after 2 hrs by Western blot analysis. The format is cell-based. The essentials: as §3
The species entered for data set [15] is Mus musculus. As to the kind of experiment: Inhibition of mTORC1 in mouse 3T3L1 cells assessed as reduction in rpS6 phosphorylation at Ser240/244 residues at 0.1 to 5 uM after 2 hrs by Western blot analysis. The format is cell-based. The method, boiled down:
as §3

The target of data set [16] is T1, MAP kinase-interacting serine/threonine-protein kinase 1/2 (Homo sapiens). As to the kind of experiment: Inhibition of MNK in human MDA-MB-231 cells assessed as decrease in eIF4E phosphorylation at 3 uM up to 72 hrs by Western blot analysis. It counts as cell-based. The method, boiled down:
as §4

For data set [17], the species on record is Mus musculus. As to the kind of experiment: Stimulation of ERK signalling in mouse 3T3L1 cells assessed as increase in RSK phosphorylation at […] residue at 0.1 to 5 uM after 2 hrs by Western blot analysis. It counts as cell-based. The essentials:
as §3

The next data set deals with 3T3-L1. As to the kind of experiment: Effect on total eIF4E protein level in mouse 3T3L1 cells at 3 uM after 2 hrs by Western blot analysis. The format is ADME, cell-based. The following applies: 3t3-l1, 2 h. The essentials: as §5
Data set [18] in a line: Inhibition in C57BL/6J mouse embryonic fibroblasts assessed as decrease in eIF4E phosphorylation at 0.1 to 0.3 uM after 2 hrs by Western blot analysis relative to control.
The species entered for data set [19] is Mus musculus. In words: Inhibition of MNK in mouse 3T3L1 cells assessed as reduction of eIF4E phosphorylation at 3 uM after 2 hrs by Western blot analysis. It counts as cell-based. The essentials: as §5
Data set [20] addresses MAP kinase-interacting serine/threonine-protein kinase 1 (Mus musculus) (UniProt O08605). As to the kind of experiment: Inhibition of MNK1 in MNK2-knockout C57BL/6J mouse embryonic fibroblasts assessed as decrease in eIF4E phosphorylation at 0.3 to 5 uM after 2 hrs by Western blot analysis. The method, boiled down:
as §2

Data set [21] concerns the target MAP kinase-interacting serine/threonine-protein kinase 1 (Homo sapiens) (UniProt Q9BUB5). In words: Inhibition of GST-fused MNK1a (unknown origin) expressed in HEK293 cells using eIF4E as substrate after 30 mins by Western blot analysis. It counts as cell-based. The method, boiled down:
as §6

Activity calls are given as the source filed them. Unless noted, the calls are words filed in the database; no cut-off is given here.

Sequence of MAP kinase-interacting serine/threonine-protein kinase 2 (Mus musculus) (Q8CDB0 whole entry): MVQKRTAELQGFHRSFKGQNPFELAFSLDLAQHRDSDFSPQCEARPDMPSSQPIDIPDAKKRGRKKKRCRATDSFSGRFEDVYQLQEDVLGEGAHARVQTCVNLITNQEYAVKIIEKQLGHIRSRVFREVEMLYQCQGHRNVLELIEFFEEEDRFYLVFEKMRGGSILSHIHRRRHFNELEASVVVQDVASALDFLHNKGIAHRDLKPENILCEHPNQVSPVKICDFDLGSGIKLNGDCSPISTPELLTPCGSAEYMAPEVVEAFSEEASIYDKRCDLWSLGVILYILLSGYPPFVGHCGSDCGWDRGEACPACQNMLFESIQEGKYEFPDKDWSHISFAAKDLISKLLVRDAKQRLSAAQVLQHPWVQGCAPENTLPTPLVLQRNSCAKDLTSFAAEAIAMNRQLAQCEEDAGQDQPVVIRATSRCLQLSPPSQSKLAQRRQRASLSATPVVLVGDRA
Sequence of MAP kinase-interacting serine/threonine-protein kinase 1 (Homo sapiens) (Q9BUB5 whole entry, looked up, the tested form may be a part): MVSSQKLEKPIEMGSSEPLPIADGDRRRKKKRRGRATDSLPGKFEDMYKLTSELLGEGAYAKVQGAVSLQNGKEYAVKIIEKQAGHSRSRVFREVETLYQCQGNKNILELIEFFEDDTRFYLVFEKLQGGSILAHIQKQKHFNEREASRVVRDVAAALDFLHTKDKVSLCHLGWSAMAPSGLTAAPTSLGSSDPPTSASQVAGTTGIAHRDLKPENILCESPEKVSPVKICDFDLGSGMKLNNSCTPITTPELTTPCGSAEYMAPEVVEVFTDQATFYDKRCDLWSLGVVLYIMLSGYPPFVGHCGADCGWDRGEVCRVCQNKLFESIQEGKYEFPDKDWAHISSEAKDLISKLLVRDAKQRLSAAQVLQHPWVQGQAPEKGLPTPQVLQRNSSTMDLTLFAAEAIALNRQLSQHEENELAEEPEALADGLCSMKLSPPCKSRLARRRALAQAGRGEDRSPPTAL
Sequence of Mitogen-activated protein kinase 1 and 3 (ERK2 and ERK1) (Mus musculus) (P63085 whole entry, looked up): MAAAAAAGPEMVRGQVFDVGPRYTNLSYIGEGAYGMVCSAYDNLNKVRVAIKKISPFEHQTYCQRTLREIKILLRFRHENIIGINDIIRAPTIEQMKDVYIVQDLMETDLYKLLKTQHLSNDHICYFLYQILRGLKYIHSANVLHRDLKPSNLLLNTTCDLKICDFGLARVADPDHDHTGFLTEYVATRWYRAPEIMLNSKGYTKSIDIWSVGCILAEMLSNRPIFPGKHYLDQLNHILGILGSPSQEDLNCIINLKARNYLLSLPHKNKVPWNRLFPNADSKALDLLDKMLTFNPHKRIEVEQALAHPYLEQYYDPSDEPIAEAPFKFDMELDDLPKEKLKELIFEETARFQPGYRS
Sequence of Mitogen-activated protein kinase 1 and 3 (ERK2 and ERK1) (Mus musculus) (Q63844 whole entry, looked up): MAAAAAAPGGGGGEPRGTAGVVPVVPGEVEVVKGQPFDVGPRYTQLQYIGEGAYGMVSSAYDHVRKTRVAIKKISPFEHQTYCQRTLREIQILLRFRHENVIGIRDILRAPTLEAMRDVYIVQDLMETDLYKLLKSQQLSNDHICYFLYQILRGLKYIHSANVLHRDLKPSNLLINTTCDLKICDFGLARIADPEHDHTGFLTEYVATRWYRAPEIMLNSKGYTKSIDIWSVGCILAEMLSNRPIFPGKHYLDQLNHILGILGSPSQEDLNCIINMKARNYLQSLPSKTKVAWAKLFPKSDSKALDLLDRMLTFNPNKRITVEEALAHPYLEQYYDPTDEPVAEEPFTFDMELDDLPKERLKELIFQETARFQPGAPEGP

The term inhibition denotes how much of the control response was suppressed. In the case of `Cc1c(C(=O)NCCCN2CCCC2)sc2ncnc(Nc3ccc(F)cc3OC(C)C)c12`, the inhibition result (in the data set on MDA-MB-231 [1]; in data set [4]; in data set [12]; in [13]; in [16]; in data set [20]) was “Active” throughout. Besides, in [21], the inhibition result is “Active”. Also, the Activity entry in the data set with MDA-MB-231 [2], in the data set with MDA-MB-231 [3] and in the data set on 3T3-L1 was “Non-Toxic” in each case. Also, the inhibition result in the data set filed under Mus musculus [5], in the data set filed under Mus musculus [11] and in the data set listed under Mus musculus [15] was “inactive” in each case. Moreover, the inhibition in [6] came to 50%; in data set [7] it was 100%; in data set [8] it was 100%; in data set [9], 100%; in data set [18] it was 50%. In the data set filed under Mus musculus [10], the “inhibition of eIF4E phosphorylation (active/not active)” value was “Active”. The outcome (in [14]; in the data set filed under Mus musculus [17]) was Active. Further, the “MNK inhibition (active/not active)” value in the data set listed under Mus musculus [19] was “Active”.

The values above are taken from ChEMBL document CHEMBL4382255, “Design, synthesis and activity of Mnk1 and Mnk2 selective inhibitors containing thieno[2,3-d]pyrimidine scaffold” (Eur J Med Chem, 2019).
